The source made the active and inactive calls. The calls are words filed in the database; no cut-off is given here.
Assays:
[1] = test system: Mycobacterium tuberculosis variant bovis; test: Inhibition of ATP synthesis in Mycobacterium bovis BCG ATCC 35734 assessed as reduction in ATP level at 4 x MIC90 incubated for 15 mins by BacTiter-Glo microbial luminescence assay; assay type: functional
Outline: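 Mid-log BCG diluted to OD600 0.1 in complete 7H9 and treated at 4× MIC90. At each time point, culture mixed 1:1 with BacTiter-Glo reagent for 15 min at room temperature in the dark and luminescence read. Background (media + reagent) subtracted. ATP quantified from a calibration curve of 0.1–100 nM ATP in 7H9. Rifampicin negative control.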

Cell membrane [2] = test: Induction of cell membrane depolarization in Mycobacterium bovis BCG ATCC 35734 assessed as loss in mitochondrial membrane potential at 4 x MIC90 incubated for 24 hrs by DiOC2(3) dye based fluorescence assay; assay type: subcellular; conditions: Mycobacterium tuberculosis variant bovis
Outline: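 Aliquots taken at selected times and stained with DiOC2(3) (BacLight membrane potential kit). Depolarization read as a fall in red/green fluorescence ratio. CCCP 5 μM positive control, rifampicin 0.08 μM negative control.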

Cell membrane [3] = test: Induction of cell envelope stress in Mycobacterium bovis BCG ATCC 35734 expressing piniBAC RFP at 4 x MIC90 after 24 hrs by fluorescence analysis; assay type: subcellular; conditions: Mycobacterium tuberculosis variant bovis
Outline: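 Recombinant M. bovis BCG-piniBAC-RFP at OD600 0.2, incubated with compound for 24 h. Red fluorescence (Ex 587/Em 630 nm) normalized to OD600 to reflect promoter induction. INH (0.1–50 μM) positive control.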

| SMILES | inhibition [1] | Activity (Cell membrane [2]) | Activity (Cell membrane [3]) |
| --- | --- | --- | --- |
| Cc1nc2c(n1CCCCCCCCC[P+](c1ccccc1)(c1ccccc1)c1ccccc1)C(=O)c1ccccc1C2=O | Active | Active | – |
| CCCCCCC[P+](c1ccccc1)(c1ccccc1)c1ccccc1 | Active | Active | – |
| Cc1nc2c(n1CCCCCCCCCCC[P+](c1ccccc1)(c1ccccc1)c1ccccc1)C(=O)c1ccccc1C2=O | Active | Active | – |
| CCCCCCCCCCC[P+](c1ccccc1)(c1ccccc1)c1ccccc1 | Active | Active | – |
| NNC(=O)c1ccncc1 | – | – | Active |

Reference: ChEMBL document CHEMBL5104224, “Alkyltriphenylphosphonium turns naphthoquinoneimidazoles into potent membrane depolarizers against mycobacteria” (RSC Med Chem, 2022)
